Cneo AK release: Cryptococcus neoformans cell lysis inducers, primary screen, AK release luminescence, single concentration; C. neoformans lysis, adenylate kinase release luminescence, 4 h; normalised: neutral wells 0, clomiphene wells 100; lysis activity, % at 15 µM; 360,000 compounds, 0.2% hits; AID 651654, 2012;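 active means mean lysis activity across replicates of at least 80%, whatever share of replicates individually reach that level; inactive means mean lysis activity below 80%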
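read-out = cell lysis signal | test system = log-phase Cryptococcus neoformans yeast cells | input = cells at 5 × 10^6 per mL | medium = fresh YPD growth medium | signal = luminescent adenylate kinase detection reagent | timing = 4 h at 37 °C static, read 1 h later | dosing = single dose | controls = Clomiphene as positive lysis control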
DENV2 CPE rescue: inhibitors of DENV2 cytopathic effect, primary screen, cell-based, plate reader, single concentration; DENV2-infected cells, cytopathic effect rescue; CPE inhibition, % at 9.99 µM; 350,000 compounds, 1.7% hits; AID 651640, 2012; in the data active means CPE inhibition above about 20%, passing the limit was not always enough; tested in BHK-21 cells;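 further: 0% = median of neutral control wells and 100% = median of positive control wells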
ERp5 block: inhibitors of ERp5-driven insulin aggregation, primary screen, biochemical, turbidity, absorbance 650 nm, single point; 90 min; inhibition, % at 9.99 µM; 350,000 compounds, 0.05% hits;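 active means mean replicate inhibition above about 25%, with every replicate also reaching it, limit read from the data, passing the limit was not always enough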
Target sequence (Q15084 whole entry, looked up): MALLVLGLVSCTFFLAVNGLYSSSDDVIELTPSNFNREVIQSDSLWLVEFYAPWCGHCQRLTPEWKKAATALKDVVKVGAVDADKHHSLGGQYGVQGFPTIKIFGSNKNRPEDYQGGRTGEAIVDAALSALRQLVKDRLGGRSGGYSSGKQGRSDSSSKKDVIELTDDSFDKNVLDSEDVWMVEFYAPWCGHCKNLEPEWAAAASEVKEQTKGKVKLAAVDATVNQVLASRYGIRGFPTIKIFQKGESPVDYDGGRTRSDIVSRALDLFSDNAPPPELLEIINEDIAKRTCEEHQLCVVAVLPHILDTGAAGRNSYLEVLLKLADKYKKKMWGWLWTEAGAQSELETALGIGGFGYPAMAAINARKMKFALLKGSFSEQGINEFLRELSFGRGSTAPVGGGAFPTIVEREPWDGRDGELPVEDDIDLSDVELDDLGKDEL
F508del corr: F508del CFTR correction, initial screen, CFBE line, single point; CFBE cells, YFP halide quenching; stimulated with forskolin plus potentiator P3; % fluorescence drop versus neutral controls; activity (quench increase), % at 7.58 µM; 350,000 compounds, 0.36% hits; AID 720511, 2013;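 active means mean added fluorescence quench of at least 8% versus neutral control, with both replicates also reaching 8%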;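 further: cells transiently co-express mutant CFTR-F508del with the halide-sensitive YFP; corrector assay measuring rescue of mutant channel to the surface after 24 h compound exposure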
Statin myotox sup: suppressors of statin myotoxicity in C2C12 myotubes, primary screen, cell-based, single point, plate reader; C2C12 myotubes + simvastatin, ATP luminescence, 48 h; scaled: DMSO 0, geranylgeraniol control 100; rescue of ATP level, % at 7.49 µM; 330,000 compounds, 0.78% hits;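 active means mean ATP rescue above about 67%, or every replicate alone reaching that limit, limit read from the data, passing the limit was not always enough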;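 further: myotubes were challenged with 10 µM simvastatin during compound exposure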
PDI turbidity: inhibitors of human PDI, primary screen, biochemical, turbidity, single point, plate reader | PDI insulin aggregation turbidity, A650, 90 min | inhibition, % at 10 µM | 350,000 compounds, 0.052% hits | AID 588391, 2011;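 active means mean inhibition across replicates of 30% or more, whatever share of single replicates reach that level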
Starred values were filed as active, the others as inactive; ? = inconclusive; . = not tested or not shown; ! = a repeat was not active. Most compounds without a hit are left out; they make up all but 2.3% or so of the library.

SMILES	Cneo AK release	DENV2 CPE rescue	ERp5 block	F508del corr	Statin myotox sup	PDI turbidity
C[C@@H]1CN([C@H](C)CO)C(=O)c2cc(NS(=O)(=O)c3cccs3)ccc2O[C@@H](C)CCCCO[C@H]1CN(C)Cc1ccc2c(c1)OCO2	12	55*	.	3	.	.
COC(=O)C[C@@H]1CC[C@@H]2[C@H](COc3ccc(NC(=O)Nc4cccc(C)c4)cc3C(=O)N2C)O1	-1	-6	4	-1	16	.
C[C@H](CO)N1C[C@H](C)[C@@H](CN(C)C(=O)Nc2ccc(F)cc2)Oc2ncc(-c3ccc(F)cc3)cc2C1=O	-1	24*!	-2	-1	6	10
Cc1noc(C)c1NC(=O)N(C)C[C@@H]1Oc2ncc(C#CCN(C)C)cc2C(=O)N([C@@H](C)CO)C[C@@H]1C	2	25*	5	-1	4	.
CC(=O)OCCn1c(C)[n+](CCOC(C)=O)c2cc(Cl)c(Cl)cc21	.	0	-4	0	.	10
c1ccc(-n2cnnc2SCc2cn3cccnc3n2)cc1	8	.	.	.	86*	12
COc1ccc(NC(=O)N(C)C[C@H]2Oc3ccc(NC(=O)Nc4ccc(C(F)(F)F)cc4)cc3CC(=O)N([C@H](C)CO)C[C@H]2C)cc1	-60	-14	-17	4	-43	.
CCCCCCCCCCCCCCCC[N+](C)(C)Cc1ccc(F)cc1	.	-2	-16	.	.	41*
CCS(=O)(=O)N1CC2(C1)[C@H](c1ccccc1)[C@@H](CO)N2C(=O)C1CCC1	.	6	-2	-5	.	.
COc1ccc(Nc2ncc(C(=O)N3CCN(c4ccc(F)cc4)CC3)c3ccccc23)cc1	-3	.	.	.	157*	7
O=C(c1cccc(F)c1)N1CCCCN2[C@H](CO)[C@@H](c3ccc(-c4ccc(F)cc4)cc3)[C@H]2C1	2	3	4	-1	.	.
N#C[C@H]1[C@@H](c2ccccc2)[C@@H](CO)N1C(=O)Cc1ccccc1	101*	-2	2	0	9	.
ClCCCc1cn(C[C@H]2CC[C@@H]([C@@H]3CC[C@H](Cn4cc(CCCCl)nn4)O3)O2)nn1	2	22*	-2	-1	-4	-2
CCOc1cc(/C=C2\SC(=S)N(C(C(=O)O)c3ccccc3)C2=O)ccc1O (stereo not drawn)	-3	2	0	14*	-13	35*
COc1ccc(CN2CCCC(N3CCN(c4cccc(Cl)c4)CC3)C2)cc1OC (stereo not drawn)	-1	?	2	7	3	2
COc1cc(OC)cc(-c2nc3nc(C)c(CCC(=O)NCC(OC)OC)c(C)n3n2)c1	.	7	2	.	.	13
O=C(N/N=C/c1c(O)ccc2ccccc12)c1ccc(CO)nc1	5	4	0	14*	57	3
C[C@@H]1CCCCO[C@H](CN(C)Cc2ccc(C(=O)Nc3ccccc3N)cc2)[C@@H](C)CN([C@H](C)CO)C(=O)c2cc(NS(=O)(=O)c3cccs3)ccc2O1	-2	.	-3	-2	-69	.
O=C(NC(Cc1ccccc1)C(=O)NC(Cc1ccccc1)C(=O)O)c1ccccc1 (stereo not drawn)	-29	?	7	-1	0	7
CCCC#Cc1cnc2c(c1)C(=O)N([C@@H](C)CO)C[C@H](C)[C@@H](CN(C)C(=O)NC1CCCC1)O2	5	-1	-4	.	10	.
Cc1c(Cl)c(C(=O)N2CCCC2)nn1C	.	121*	2	.	.	-9
CCNC(=O)Nc1ccc2c(c1)C(=O)N(C)[C@H]1CC[C@@H](CC(=O)NCC3CCCCC3)O[C@@H]1CO2	0	-1	-2	-3	7	.
O=C(c1cccnc1)N1CCCCN2[C@H](CO)[C@@H](c3ccc(C#Cc4ccccn4)cc3)[C@H]2C1	-1	20*	-1	0	-9	.
CO[C@H]1CN(C)C(=O)c2cc(NC(=O)c3ccc4c(c3)OCO4)ccc2OC[C@@H](C)N(CC2CC2)C[C@H]1C	90*	3	1	-1	-2	.
COc1cc2c(c(Br)c1N)-c1cc(Br)c(N)cc1C2=O	0	-11	-13	8.5*	-8	-12
SMILES	Cneo AK release	DENV2 CPE rescue	ERp5 block	F508del corr	Statin myotox sup	PDI turbidity
COc1cccc(CNC(=O)C[C@H]2C=C[C@H](NC(=O)C3CCOCC3)[C@@H](CO)O2)c1	5	21*	0	1	2	.
CC=Cc1ccc2n(c1=O)C[C@H]1[C@H](CO)[C@@H](C(=O)NC3CCC3)N(CCC(F)(F)F)[C@@H]21 (mixture of isomers)	.	5	-3	4	.	.
Cc1ccc(S(=O)(=O)c2ccc(C)cc2)cc1	0	.	6	2	1	-3
CC(=O)Nc1cccc(C(=O)Nc2cccc3ncccc23)c1	0	-6	2	-2	-3	-1
CC=Cc1ccc2n(c1=O)C[C@H]1[C@H](CO)[C@@H](C(=O)N(C)C)[C@@H]2N1S(=O)(=O)c1ccccc1C (mixture of isomers)	.	-9	-3	-2	.	.
Cc1noc(C)c1S(=O)(=O)Nc1ccc2c(c1)C(=O)N([C@@H](C)CO)C[C@H](C)[C@@H](CN(C)Cc1ccc3c(c1)OCO3)OCCCC[C@@H](C)O2	101*	-9	2	3	.	.
O=C(c1cccc(F)c1)N1CC2(C1)[C@@H](c1ccccc1)[C@@H](CO)N2C(=O)C1CCCCC1	.	-12	-1	0	.	.
Cc1cc(Cl)c(OCCCNC2CCCC2)c(Br)c1	-1	27*	2	0	4	4
CNC[C@@H]1OCCCC[C@@H](C)Oc2ccc(NC(=O)CCCN(C)C)cc2C(=O)N([C@@H](C)CO)C[C@H]1C	6	?	-2	3	-18	.
COc1ccc(S(=O)(=O)O/N=C2\CCCc3ccccc32)cc1	0	.	.	.	72*	9
C[C@@H]1CCCCO[C@@H](CN(C)C(=O)Nc2cccc3ccccc23)[C@@H](C)CN([C@H](C)CO)C(=O)c2cc(NS(=O)(=O)c3ccc(Cl)cc3)ccc2O1	-3	5	1	0	94*	.
COc1ccc(N2C(=O)CSC23C(=O)N2c4c(cccc43)C(C)=CC2(C)C)cc1 (stereo not drawn)	23	0	1	-3	42	8
O=C(NCCCN1CCCC1)Nc1ccc(F)cc1	1	-5	1	-3	-21	-2
COC(=O)C(CC#Cc1ccc2c(c1)[C@]1(C(=O)N2)[C@H](c2ccc(OCCO)cc2)N2[C@H](c3ccccc3)[C@H](c3ccccc3)OC(=O)[C@H]2[C@@H]1C(=O)N1CCCCCCC1)C(=O)OC	-1	4	-1	3	.	.
